# Results of several laboratories.
# PIK3CA: Phosphatidylinositol 4,5-bisphosphate 3-kinase catalytic subunit alpha isoform (PIK3CA, Homo sapiens, UniProt P42336)
# PIK3CA M1043I: Phosphatidylinositol 4,5-bisphosphate 3-kinase catalytic subunit alpha isoform (PIK3CA, Homo sapiens, UniProt P42336, M1043I)
# PIK3CA H1047L: Phosphatidylinositol 4,5-bisphosphate 3-kinase catalytic subunit alpha isoform (PIK3CA, Homo sapiens, UniProt P42336, H1047L)
# PIK3CA H1047Y: Phosphatidylinositol 4,5-bisphosphate 3-kinase catalytic subunit alpha isoform (PIK3CA, Homo sapiens, UniProt P42336, H1047Y)
target,effect on,mode,technique,tested at,quantity,result,Structure (SMILES)
PIK3CA,ligand displacement,,TR-FRET,,kinact,0.000127 s⁻¹,C=CC(=O)N(C)CCCCC(=O)N1CCN(c2nc(-c3cnc(N)nc3C(F)F)nc(N3CCOCC3)n2)CC1
PIK3CA M1043I,binding,,,1 µM,remaining binding,100%,N[C@@H]1CCN(c2nccc(-c3cnn4ncccc34)n2)C1
PIK3CA,target engagement in cells,inhibitor,chemoproteomics,20 mM,inhibition,28.5%,c1ccc(CNc2nc(N3CCOc4ccccc43)nc3c2CCCC3)cc1
PIK3CA,cell-free assay,inhibitor,,20 µM,remaining signal,100%,Nc1ncnc2occ(-c3ccc(NC(=O)Nc4cc(C(F)(F)F)ccc4F)cc3)c12
"Phosphatidylinositol 4,5-bisphosphate 3-kinase catalytic subunit alpha isoform (PIK3CA, Homo sapiens, UniProt P42336, I800L)",cell-free assay,,competition with immobilised ligand,1 µM,remaining binding,91%,O=C(Nc1cccnn1)N1CC(C/C=C/c2cncc(Oc3ccc(C(F)(F)F)cn3)n2)C1
PIK3CA,ligand displacement,,TR-FRET,,kinact,9.6e-05 s⁻¹,C=CC(=O)NCCCCC(=O)N1CCN(c2nc(-c3cnc(N)nc3C(F)F)nc(N3CCOCC3)n2)CC1
"Phosphatidylinositol 4,5-bisphosphate 3-kinase catalytic subunit alpha isoform (PIK3CA, Homo sapiens, UniProt P42336, E545A)",cell-free assay,,competition with immobilised ligand,1 µM,remaining binding,69%,NS(=O)(=O)c1cc(NC(=O)Cc2ccccc2)ccc1Oc1cccc(Cl)c1
PIK3CA,binding,,,1 µM,remaining binding,100%,COc1ccnn2ncc(-c3ccnc(N(C)C)n3)c12
PIK3CA M1043I,cell-free assay,,competition with immobilised ligand,1 µM,remaining binding,96%,CN(C)CC#Cc1ccc(OCCCc2sc(N3CCc4cccc(C(=O)Nc5nc6ccccc6s5)c4C3)nc2C(=O)O)c(F)c1
"Phosphatidylinositol 4,5-bisphosphate 3-kinase catalytic subunit alpha isoform (PIK3CA, Homo sapiens, UniProt P42336, E545K)",enzyme activity,inhibitor,ADP detection,10 µM,remaining activity,37.6%,CC(=O)Oc1ccc(-c2coc3c4c(c(CC=C(C)C)c(OC(C)=O)c3c2=O)OC(C)(C)C=C4)cc1OC(C)=O
PIK3CA M1043I,cell-free assay,,competition with immobilised ligand,1 µM,remaining binding,100%,O=c1nc(-c2ccccn2)sc2ccccc12
PIK3CA H1047L,enzyme activity,inhibitor,,23.5 nM,remaining activity,70%,Cc1ccc(C(=O)Nc2ccc(CN3CCN(C)CC3)c(C(F)(F)F)c2)cc1C#Cc1cnc2cccnn12
PIK3CA,cell-free assay,,TR-FRET,,kinact,0.000406 s⁻¹,C=CC(=O)N1CCC(C(=O)N(C)CCCC(=O)N2CCN(c3nc(-c4cnc(N)nc4C(F)F)nc(N4CCOCC4)n3)CC2)CC1
PIK3CA H1047Y,binding,,,1 µM,remaining binding,81%,F[C@@H]1CCN(c2nccc(-c3cnn4ncccc34)n2)C1
PIK3CA M1043I,cell-free assay,,competition with immobilised ligand,1 µM,remaining binding,30.3%,Cc1cc(NC(=O)c2cccc(S(F)(F)(F)(F)F)c2)cc(-n2ccn3nc(-c4cccnc4)cc23)c1
PIK3CA H1047Y,binding,,,1 µM,remaining binding,83%,c1cnn2ncc(-c3ccnc(N4CCC45COC5)n3)c2c1
PIK3CA,cell-free assay,,competition with immobilised ligand,1 µM,remaining binding,88%,CCC(=O)N[C@@H]1CC[C@H](C(=O)N(C)c2ccc(-c3nc4ccccc4o3)cc2)C1
PIK3CA H1047L,binding,,,1 µM,remaining binding,75%,C[C@@H]1CCN(c2nccc(-c3cnn4ncccc34)n2)C1
"Phosphatidylinositol 4,5-bisphosphate 3-kinase catalytic subunit alpha isoform, with p85 (PIK3CA, Homo sapiens, UniProt P42336)",enzyme activity,inhibitor,,1 µM,activity vs control,97%,Cc1ccc(C(=O)NCc2ccsc2)cc1C#Cc1cn(C(C)C)c2ncnc(N)c12
